Assay results as given in ChEMBL document CHEMBL4480378, “Amide linked redox-active naphthoquinones for the treatment of mitochondrial dysfunction” (2019).
Active and inactive are the calls of the source. The calls are words filed in the database; no cut-off is given here.

Experiments:
HepG2 [1] = assay: Cytoprotection against rotenone-induced mitochondrial dysfunction in human HepG2 cells assessed as increase in cell viability by measuring ATP levels at 10 uM preincubated for 48 hrs followed by rotenone-induction and measured after 24 hrs by luciferase-based assay; type: functional
Procedure, shortened: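 5000 HepG2 cells per well preincubated with quinone (10 µM) for 2 days, then challenged with rotenone (1 µM) for 6 hours in HBSS. Post-incubated with quinone alone in HBSS for a further 24 h. Viability read as ATP content by luciferase reaction, as percentage of untreated (no rotenone) control. 3 independent experiments, n = 6 wells each; error bars SD.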

HepG2 [2] = assay: Cytoprotection against rotenone-induced mitochondrial dysfunction in human HepG2 cells assessed as acute ATP rescue at 10 uM co-treated with rotenone for 1 hr by luciferase-based assay relative to control; type: functional
Procedure, shortened: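 HepG2 cells, 15 000 per well, attached overnight; after 24 h co-incubated with quinone (10 µM) and rotenone (10 µM) for 1 hour in glucose-free growth media. ATP then measured immediately by luciferase reaction, expressed as percentage of untreated (no rotenone) control.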

[3] = Ratio of IC50 for cytotoxicity against rat RGC5 cells to IC50 for cytotoxicity against human HepG2 cells
Rattus norvegicus = species on record: Rattus norvegicus; assay: Cytoprotection against rotenone-induced mitochondrial dysfunction in rat RGC5 cells assessed as increase in cell viability by measuring ATP levels at 10 uM preincubated for 48 hrs followed by rotenone-induction and measured after 24 hrs by luciferase-based assay; type: functional
[4] = Electrochemical behavior of the compound assessed as redox potential (Eox) corrected toward saturated calomel reference electrode by cyclic voltammetry
[5] = Electrochemical behavior of the compound assessed as redox potential (Ered) corrected toward saturated calomel reference electrode by cyclic voltammetry

Structure (SMILES) | Activity (HepG2 [1]) | Activity (HepG2 [2]) | Ratio IC50 [3] | also measured
CC1=C(CCCC(=O)NCCc2c[nH]c3ccccc23)C(=O)c2ccccc2C1=O | 100% | 100% | – | –
CC1=C(CCCCC(=O)O)C(=O)c2ccccc2C1=O | Active | 60 - 90% | – | –
COc1ccc(CCNC(=O)CCCC2=C(C)C(=O)c3ccccc3C2=O)cc1OC | 100% | 100% | – | –
CC1=C(CCCC(=O)N[C@@H](CC(C)C)C(=O)OC(C)(C)C)C(=O)c2ccccc2C1=O | inactive | 90% | – | –
CCCCCCCC1=C(C)C(=O)c2ccccc2C1=O | Active | 60 - 90% | 2 | Activity (Rattus norvegicus): Active
CC1=C(CCC2CCCC2)C(=O)c2ccccc2C1=O | – | 60 - 90% | 2 | –
CCCCCCCC/C=C\CCCCCCCC1=C(C)C(=O)c2ccccc2C1=O | – | – | 2 | –
COC1=C(OC)C(=O)C(CCCCCCCCCCO)=C(C)C1=O [IDEBENONE] | – | 60 - 90% | – | Activity [4]: -0.637 V; Activity [5]: -0.714 V
CCCCOC(=O)CCCC1=C(C)C(=O)c2ccccc2C1=O | – | <30% | 2 | –
CC1=C(CCCCCC(=O)O)C(=O)c2ccccc2C1=O | Active | 60 - 90% | – | –
CCCCCCOC(=O)CCC1=C(C)C(=O)c2ccccc2C1=O | – | <30% | 2 | –
CC1=C(CCC(=O)O)C(=O)c2ccccc2C1=O | Active | 60 - 90% | 2 | –
CC1=C(CCCC(=O)N[C@@H](Cc2ccc(O)cc2)C(=O)OC(C)(C)C)C(=O)c2ccccc2C1=O | inactive | 90% | – | –
CC1=C(CCCC(=O)N[C@H](CO)Cc2ccccc2)C(=O)c2ccccc2C1=O | 100% | 100% | – | –
CC1=C(CCCC(=O)N[C@@H](CC(C)C)C(=O)O)C(=O)c2ccccc2C1=O | – | 5 - 70% | – | –
C=CCCC1=C(C)C(=O)c2ccccc2C1=O | – | 60 - 90% | 2 | –
CC1=C(CCC(F)(F)F)C(=O)c2ccccc2C1=O | – | 60 - 90% | – | –
CCCCCCOC(=O)CCCC1=C(C)C(=O)c2ccccc2C1=O | – | <30% | 2 | –
CC1=C(CCCCCCCCCCO)C(=O)c2ccccc2C1=O | Active | – | 2 | Activity (Rattus norvegicus): Active; Activity [4]: -0.768 V; Activity [5]: -0.845 V
CCCCCCC1=C(C)C(=O)c2ccccc2C1=O | Active | 60 - 90% | 2 | Activity (Rattus norvegicus): Active
CC1=C(CC(C)CCCC(C)C)C(=O)c2ccccc2C1=O (stereo unspecified) | – | 60 - 90% | 2 | –
CC1=C(CC(C)(O)C(F)(F)F)C(=O)c2ccccc2C1=O (stereo unspecified) | – | 60 - 90% | – | –
CCOC(=O)CCCC1=C(C)C(=O)c2ccccc2C1=O | – | <30% | 2 | –
CCOC(=O)CCC1=C(C)C(=O)c2ccccc2C1=O | inactive | <30% | 2 | Activity (Rattus norvegicus): Active

Structure (SMILES) | Activity (HepG2 [1]) | Activity (HepG2 [2]) | Ratio IC50 [3] | also measured
CC1=C(CCC(C)C)C(=O)c2ccccc2C1=O | – | – | 2 | –
CC1=C(CCCCCCCCC2CO2)C(=O)c2ccccc2C1=O (stereo unspecified) | – | 60 - 90% | 2 | –
CC1=C(CCCC(=O)NCC(=O)OC(C)(C)C)C(=O)c2ccccc2C1=O | 90 - 100% | – | – | –
COc1ccc(CC2=C(C)C(=O)c3ccccc3C2=O)cc1OC | – | 60 - 90% | 2 | –
COC(=O)[C@H](NC(=O)CCCC1=C(C)C(=O)c2ccccc2C1=O)c1ccccc1 | 90 - 100% | – | – | –
CC(=O)CCC1=C(C)C(=O)c2ccccc2C1=O | Active | 60 - 90% | 2 | Activity (Rattus norvegicus): Active
CC1=C(CCCC(=O)N[C@@H](Cc2ccc(OC(=O)CCCC3=C(C)C(=O)c4ccccc4C3=O)cc2)C(=O)OC(C)(C)C)C(=O)c2ccccc2C1=O | 90 - 100% | – | – | –
CC1=C(CCCC(=O)N[C@@H](Cc2ccccc2)C(=O)O)C(=O)c2ccccc2C1=O | 90 - 100% | 5 - 70% | – | –
CC1=C(CCC(C)O)C(=O)c2ccccc2C1=O (stereo unspecified) | Active | 60 - 90% | 2 | Activity (Rattus norvegicus): Active
CC1=C(CCCC(=O)N2CCC[C@H]2C(=O)OC(C)(C)C)C(=O)c2ccccc2C1=O | 90 - 100% | – | – | –
CC1=C(CCCC(=O)N[C@@H](Cc2ccccc2)C(=O)OC(C)(C)C)C(=O)c2ccccc2C1=O | 90 - 100% | – | – | –
CCC[C@H](NC(=O)CCCC1=C(C)C(=O)c2ccccc2C1=O)C(=O)OC(C)(C)C | 90 - 100% | – | – | –
CCCCOC(=O)CCC1=C(C)C(=O)c2ccccc2C1=O | – | <30% | 2 | –
CC1=C(CCCc2ccccc2)C(=O)c2ccccc2C1=O | – | – | 2 | –
CC1=C(CC2CCC(=O)O2)C(=O)c2ccccc2C1=O (stereo unspecified) | – | 60 - 90% | 2 | –
CC1=C(CCCC(=O)N2CCC[C@H]2C(=O)O)C(=O)c2ccccc2C1=O | – | 5 - 70% | – | –
CC1=C(CC[C@@H](C)[C@H]2CC[C@H]3[C@@H]4CC[C@@H]5C[C@H](O)CC[C@]5(C)[C@H]4C[C@H](O)[C@]23C)C(=O)c2ccccc2C1=O | – | – | 2 | –
CCCCCCCCCCC1=C(C)C(=O)c2ccccc2C1=O | inactive | – | 2 | Activity (Rattus norvegicus): inactive
COC(=O)[C@H](Cc1ccccc1)NC(=O)CCCC1=C(C)C(=O)c2ccccc2C1=O | 90 - 100% | – | – | –
COC(=O)[C@@H](NC(=O)CCCC1=C(C)C(=O)c2ccccc2C1=O)c1ccccc1 | 90 - 100% | – | – | –
C=CCCCCCCCCC1=C(C)C(=O)c2ccccc2C1=O | – | 60 - 90% | 2 | –
CCCCCCCCC1=C(C)C(=O)c2ccccc2C1=O | Active | 60 - 90% | 2 | Activity (Rattus norvegicus): Active
CC1=C(CCCC(=O)NCCc2ccc(O)cc2)C(=O)c2ccccc2C1=O | 100% | 100% | – | –
